Experimental findings from ChEMBL document CHEMBL4732215, “In vitro and in vivo antiplasmodial activity of novel quinoline derivative compounds by molecular hybridization” (Eur J Med Chem, 2021) are described below.

Data set [1] is described as follows: Selectivity index, ratio of CC50 for human WI-26VA-4 cells to IC50 for chloroquine-resistant ring-stage Plasmodium falciparum W2 infected in human RBC. Format: toxicity. Particulars: read-out: Ratio CC50/IC50.
The nature of data set [2]: (§1) Hemolytic activity against human RBC at 150 uM incubated for 16 hrs by spectrophotometric analysis. Format: ADME, cell-based, Erythrocyte. Particulars: human red blood cells (erythrocytes), read-out: Activity. The method in brief:
(§2)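 Red blood cells were incubated with compound at 37 °C for 16 h, with 1% saponin as positive and PBS as negative control. Tubes were centrifuged at 2000 rpm for 3 min, and supernatant absorbance was read at 540 nm. Percent hemolysis was calculated relative to the saponin and PBS mean absorbances. Means were compared by ANOVA with Tukey test.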

Data set [3] is described as follows: Cytotoxicity against human WI26VA4 cells assessed as reduction in cell viability incubated for 48 hrs by MTT assay. Format: cell-based.
Another data set concerns Plasmodium falciparum. The data set can be described thus: Antimalarial activity against chloroquine-resistant Plasmodium falciparum W2 infected in human RBC assessed as reduction in HRP2 level by ELISA. Format: functional, organism-based. Particulars: W2, Erythrocyte.
The subject of data set [4] is Ferriprotoporphyrin IX. The data set can be described thus: Binding affinity to Fe(III)PPIX (unknown origin) assessed as association constant by UV-Vis spectrophotometric analysis relative to control. The gist of the method:
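UV-vis titration against Fe(III)PPIX at pH 7.5. Hemin stock was in DMSO and diluted in aqueous DMSO with 0.2 M Tris buffer pH 7.5. A 0.3 mM compound solution in the same solvent ratio was added in aliquots to 2 mL hemin solution. The blank received the same additions, and its absorbance was subtracted. A at 402 nm (Soret band) was fitted to a 1:1 complexation model by nonlinear least squares to give K. Run in triplicate.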

Data set [5] concerns Plasmodium berghei. Briefly: Antimalarial activity against Plasmodium berghei NK65 infected in Swiss mouse assessed as parasitemia at 15 mg/kg, po administered for 4 days and measured on day 5 post infection by Giemsa staining based microscopic analysis (reference value: 100 %). Format: functional. Particulars: time 4 day. The method in brief: (§3)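 Modified suppressive test in female Swiss mice infected with P. berghei NK65. Compounds were solubilized in 5% DMSO, diluted in water, and given by gavage. Parasitemia was read on Giemsa-stained blood smears on days 5 and 9 post-infection. Inhibition of parasite multiplication = [(A−B)/A]×100, where A is parasitemia of the water + 5% DMSO group.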

The subject of data set [6] is Plasmodium berghei. The data set can be described thus: Antimalarial activity against Plasmodium berghei NK65 infected in Swiss mouse assessed as parasitemia at 25 mg/kg, po administered for 4 days and measured on day 9 post infection by Giemsa staining based microscopic analysis (reference value: 100 %). Format: functional. Particulars: time 4 day. The method in brief: as §3

Data set [7] relates to Plasmodium berghei. Briefly: Antimalarial activity against Plasmodium berghei NK65 infected in Swiss mouse assessed as parasitemia at 15 mg/kg, po administered for 4 days and measured on day 9 post infection by Giemsa staining based microscopic analysis (reference value: 100 %). Format: functional. Particulars: time 4 day. The method in brief: as §3
The subject of data set [8] is Ferriprotoporphyrin IX. Briefly: Binding affinity to Fe(III)PPIX (unknown origin) assessed as reduction in hypochromism by UV-Vis spectrophotometric analysis relative to control. Particulars: concentration not given here. The method in brief:
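Soret band (402 nm) absorbance of Fe(III)PPIX in Tris pH 7.5/aqueous DMSO was followed while 0.3 mM compound was titrated in to saturation. The blank was treated the same way to subtract compound absorbance. Hypochromism was taken as the percentage reduction in absorption intensity. Run in triplicate.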

Data set [9] concerns Plasmodium berghei. Briefly: Antimalarial activity against Plasmodium berghei NK65 infected in Swiss mouse assessed as parasitemia at 25 mg/kg, po administered for 4 days and measured on day 5 post infection by Giemsa staining based microscopic analysis (reference value: 100 %). Format: functional. Particulars: time 4 day. The gist of the method:
as §3

The test system of a further data set is Erythrocyte. Described as §1. Format: ADME, cell-based. Particulars: erythrocyte, 16 h, 150 µM. The method in brief:
as §2

In data set [10] the test system is Plasmodium berghei. The data set can be described thus: Antimalarial activity against Plasmodium berghei NK65 infected in Swiss mouse assessed as parasitemia at 10 mg/kg, po administered for 4 days and measured on day 9 post infection by Giemsa staining based microscopic analysis (reference value: 100 %). Format: functional. Particulars: time 4 day. The method in brief: as §3

Data set [11] deals with Plasmodium berghei. Briefly: Antimalarial activity against Plasmodium berghei NK65 infected in Swiss mouse assessed as parasitemia at 10 mg/kg, po administered for 4 days and measured on day 5 post infection by Giemsa staining based microscopic analysis (reference value: 100 %). Particulars: time 4 day. Format: functional. The gist of the method: as §3
For data set [12], the system named is Plasmodium berghei. Briefly: Antimalarial activity against Plasmodium berghei NK65 infected in Swiss mouse assessed as parasitemia at 5 mg/kg, po administered for 4 days and measured on day 5 post infection by Giemsa staining based microscopic analysis (reference value: 100 %). Format: functional. Particulars: time 4 day. The method in brief:
(§4)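 Modified Peters 4-day suppressive test in female Swiss mice infected with P. berghei NK65. Dosing was by gavage, with compounds dissolved in 5% DMSO and diluted in water. Parasitemia was read on Giemsa-stained blood smears. Inhibition of parasite multiplication = [(A−B)/A]×100, where A is the water + 5% DMSO group and B the treated group; both are group mean parasitemias.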

Data set [13] has as its system Plasmodium berghei. The data set can be described thus: Antimalarial activity against Plasmodium berghei NK65 infected in Swiss mouse assessed as parasitemia at 5 mg/kg, po administered for 4 days and measured on day 9 post infection by Giemsa staining based microscopic analysis (reference value: 100 %). Format: functional. Particulars: time 4 day. The method in brief: as §4

On to `Oc1ccccc1/C=N/CCNc1ccnc2cc(Cl)ccc12`, for which the selectivity ratio in data set [1] worked out at 97.4. Besides, the hemolysis at 16 h, 150 µM in data set [2] is under 10%. In addition, in data set [3], the CC50 at 48 h is 25.3 µM. For the same compound, the IC50 in the data set on Plasmodium falciparum was found to be 0.26 µM.
For the compound `Oc1cc(O)cc(/C=N/Nc2ccnc3cc(Cl)ccc23)c1`, the selectivity ratio in data set [1] was found to be 20.6. Further, the hemolysis at 16 h, 150 µM in data set [2] is under 10%. In addition, the CC50 at 48 h in data set [3] came out at 12.9 µM. In addition, the IC50 in the data set on Plasmodium falciparum was determined as 0.625 µM.
As for `O=Cc1ccc(/C=N/CCNc2ccnc3cc(Cl)ccc23)cc1`, the selectivity ratio in [1] was determined as 861. The CC50 at 48 h in data set [3] came to 138 µM. In addition, the IC50 with Plasmodium falciparum came out at 0.16 µM.
As to `Oc1ccc(/C=N/CCNc2ccnc3cc(Cl)ccc23)c(O)c1`, the selectivity ratio in [1] worked out at 990. Moreover, the log K in the data set on Ferriprotoporphyrin IX [4] turned out to be 4.77. Further, the hemolysis at 16 h, 150 µM in data set [2] is under 10%. Moreover, the Activity came out at 71.15% with Plasmodium berghei [5], 41.01% in the data set with Plasmodium berghei [6], 40.13% with Plasmodium berghei [7] and 93.7% in the data set with Plasmodium berghei [9]. Further, in data set [3], the CC50 at 48 h stood at 171 µM. For the same compound, the inhibition in the data set on Ferriprotoporphyrin IX [8] turned out to be 50.4%. Further, the IC50 in the data set on Plasmodium falciparum came to 0.172 µM.
Regarding `Oc1ccc(/C=N/CCNc2ccnc3cc(Cl)ccc23)cc1`, the selectivity ratio in [1] was 802. Also, in [2], the hemolysis at 16 h, 150 µM is under 10%. The CC50 at 48 h in data set [3] was found to be 130 µM. For the same compound, the IC50 with Plasmodium falciparum came out at 0.162 µM.
In the case of `CCN(CC)CCCC(C)Nc1ccnc2cc(Cl)ccc12` (centres undefined) [CHLOROQUINE], the Activity result with Erythrocyte is given as “Non-Toxic”; in the data set on Plasmodium berghei [10], 41.27%; with Plasmodium berghei [11] it was 94.04%. For the same compound, in data set [3], the CC50 at 48 h is over 19.4 µM.
For the compound `CC1(C)[C@@H](O[C@@H]2OC[C@H](O[C@@H]3OC[C@@H](O)[C@H](O)[C@H]3O)[C@H](O[C@H]3O[C@H](CO)[C@@H](O)[C@H](O)[C@H]3O)[C@H]2O[C@@H]2O[C@H](CO)[C@@H](O)[C@H](O)[C@H]2O[C@H]2O[C@H](CO)[C@@H](O)[C@H](O)[C@H]2O)CC[C@]2(C)[C@H]3CCC45OCC6(CC[C@@](C)(C=O)C[C@@H]64)[C@H](O)C[C@@]5(C)[C@]3(C)CC[C@@H]12` (some centres undefined) [SAPONIN], the Activity entry with Erythrocyte is “Toxic”.
Take `C[C@@H]1CC[C@H]2[C@@H](C)C(=O)O[C@@H]3O[C@@]4(C)CC[C@@H]1[C@]32OO4` [ARTEMISININ]: the values for the Activity in the data set on Plasmodium berghei [12] and in the data set on Plasmodium berghei [13] were 94.9% and 96.64%, respectively.
As to `O=C(O)c1ccc(/C=N/Nc2ccnc3cc(Cl)ccc23)cc1`, in [1], the selectivity ratio turned out to be 245. For the same compound, the hemolysis at 16 h, 150 µM in data set [2] was under 10%. Also, the CC50 at 48 h in data set [3] was 82 µM. For the same compound, the half-inhibitory concentration (IC50) in the data set on Plasmodium falciparum came out at 0.335 µM.
With `Oc1cc(O)cc(/C=N/CCNc2ccnc3cc(Cl)ccc23)c1`, the selectivity ratio in data set [1] amounted to 387. Also, the hemolysis at 16 h, 150 µM in data set [2] was under 10%. Moreover, the CC50 at 48 h in data set [3] was 79.3 µM. Also, the IC50 in the data set on Plasmodium falciparum came out at 0.205 µM.
Taken in the same sequence, the figures for `COc1cc(/C=N/Nc2ccnc3cc(Cl)ccc23)ccc1O` were 45.8, under 10%, 10.8 µM and 0.235 µM.
For `O=C(O)c1ccc(/C=N/CCNc2ccnc3cc(Cl)ccc23)cc1`, the selectivity ratio in data set [1] was over 195. Moreover, in data set [2], the hemolysis at 16 h, 150 µM was under 10%. Also, the Activity is reported as 72.64% in the data set with Plasmodium berghei [5] and 21.67% in the data set on Plasmodium berghei [7]. Moreover, the CC50 at 48 h in data set [3] was over 28.3 µM. In the data set on Plasmodium falciparum, the IC50 was determined as 0.145 µM.
Consider `Oc1ccc(/C=N/Nc2ccnc3cc(Cl)ccc23)c(O)c1`, for which, in data set [1], the selectivity ratio was 30.9. The hemolysis at 16 h, 150 µM in [2] is under 10%. Besides, in data set [3], the CC50 at 48 h is 7.27 µM. Further, the half-inhibitory concentration (IC50) in the data set on Plasmodium falciparum came to 0.235 µM.
